Results reported in ChEMBL document CHEMBL1944511, “Bakuchiol derivatives as novel and potent cytotoxic agents: a report” (Eur J Med Chem, 2012).
The source made the active and inactive calls. The rule behind the calls is not given here.

Legend:
PC-3 [1] = test: Growth inhibition of human PC3 cells at 30 uM after 48 hrs by sulpharhodamine B assay; format: functional; conditions: PC-3, 48 h, read-out: GI
How it was run: (§1)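 Cells grown in RPMI-1640/MEM with 10% FCS, penicillin/streptomycin, 37 °C, 5% CO2. Seeded in 96-well plates, allowed to adhere overnight, then exposed 48 h to analogs in DMSO (vehicle <0.2% in controls). TCA-fixed, stained with 0.4% SRB in 1% acetic acid, dye solubilized in 10 mM Tris base, OD 570 nm (ref 620 nm). Mean ± SD of three experiments run in triplicate.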

THP-1 [2] = test: Cytotoxicity against human THP1 cells after 48 hrs by sulpharhodamine B assay; format: functional, cell-based; conditions: THP-1, 48 h
How it was run: (§2)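 Cells were grown in RPMI-1640/MEM with 10% FCS and penicillin/streptomycin at 37 °C under 5% CO2, then seeded and left to adhere overnight. Analogs in DMSO (vehicle <0.2%) were added at several concentrations for 48 h. Cells were fixed with cold 50% TCA, stained with 0.4% SRB in 1% acetic acid, solubilised in 10 mM Tris, and read at OD 570/620 nm. IC50 came from non-linear regression.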

IMR-32 = test: Growth inhibition of human IMR32 cells at 50 uM after 48 hrs by sulpharhodamine B assay; format: functional; conditions: IMR-32, 48 h, read-out: GI
How it was run: (§3)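 This is the SRB protein-stain assay on adherent cells in RPMI-1640/MEM with 10% FCS. Each compound in DMSO (vehicle <0.2%) was applied at a single fixed concentration for 48 h. Cells were fixed with TCA and stained with SRB, and the dye was solubilised in Tris and read at 570/620 nm. Percent growth inhibition is relative to vehicle-treated controls, reported as mean ± SD of three experiments run in triplicate.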

MCF7 [3] = test: Cytotoxicity against human MCF7 cells after 48 hrs by sulpharhodamine B assay; format: functional, cell-based; conditions: MCF7, 48 h; how it was run: as §2
PC-3 [4] = test: Growth inhibition of human PC3 cells at 20 uM after 48 hrs by sulpharhodamine B assay; format: functional; conditions: PC-3, 48 h, read-out: GI; how it was run: as §3
MCF7 [5] = test: Growth inhibition of human MCF7 cells at 30 uM after 48 hrs by sulpharhodamine B assay; format: functional; conditions: MCF7, 48 h, read-out: GI; how it was run: as §3
HL-60 [6] = test: Induction of apoptosis in human HL60 cells assessed as loss of mitochondrial membrane potential at 1 uM after 24 hrs by rodamine-123 staining-based flow cytometric analysis (reference value: 6%); format: functional
HL-60 [7] = test: Induction of apoptosis in human HL60 cells assessed as loss of mitochondrial membrane potential after 24 hrs by rodamine-123 staining-based flow cytometric analysis; format: functional, cell-based
HEp-2 [8] = test: Cytotoxicity against human Hep2 cells after 48 hrs by sulpharhodamine B assay; format: functional, cell-based; conditions: HEp-2, 48 h; how it was run: as §2
HEp-2 [9] = test: Growth inhibition of human Hep2 cells at 5 uM after 48 hrs by sulpharhodamine B assay; format: functional; conditions: HEp-2, 48 h, read-out: GI; how it was run: as §3
HL-60 [10] = test: Induction of apoptosis in human HL60 cells assessed as increase in […] sub-G0 fraction at 5 uM by propidium iodide staining-based flow cytometric analysis (reference value: 6%); format: functional
HeLa [11] = test: Growth inhibition of human HeLa cells at 30 uM after 48 hrs by sulpharhodamine B assay; format: functional; conditions: read-out: GI; how it was run: as §3
HEp-2 [12] = test: Growth inhibition of human Hep2 cells at 50 uM after 48 hrs by sulpharhodamine B assay; format: functional; conditions: HEp-2, 48 h, read-out: GI; how it was run: as §3
HL-60 [13] = test: Induction of apoptosis in human HL60 cells assessed as loss of mitochondrial membrane potential at 30 uM after 24 hrs by rodamine-123 staining-based flow cytometric analysis; format: functional
HL-60 [14] = test: Cytotoxicity against human HL60 cells after 48 hrs by sulpharhodamine B assay; format: functional, cell-based; conditions: HL-60, 48 h, in the assay text read “MTT assay” for “sulpharhodamine B assay”
HL-60 [15] = test: Induction of apoptosis in human HL60 cells assessed as DNA fragmentation after 24 hrs by agarose gel electrophoresis; format: functional, cell-based
How it was run: (§4)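 HL-60 cells (2×10^6/well/2 mL) treated 24 h in 6-well plates. DNA extracted with phenol:chloroform:isoamyl alcohol, ethanol-precipitated, run on 1% agarose at 80 V for 1.5 h in TAE.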

HL-60 [16] = test: Induction of apoptosis in human HL60 cells assessed as loss of mitochondrial membrane potential at 10 uM after 24 hrs by rodamine-123 staining-based flow cytometric analysis (reference value: 6%); format: functional
HeLa [17] = test: Growth inhibition of human HeLa cells at 50 uM after 48 hrs by sulpharhodamine B assay; format: functional; conditions: read-out: GI; how it was run: as §3
THP-1 [18] = test: Growth inhibition of human THP1 cells at 30 uM after 48 hrs by sulpharhodamine B assay; format: functional; conditions: THP-1, 48 h, read-out: GI; how it was run: as §1
SF-295 = test: Cytotoxicity against human SF295 cells after 48 hrs by sulpharhodamine B assay; format: functional, cell-based; conditions: SF-295, 48 h; how it was run: as §2
HL-60 [19] = test: Induction of apoptosis in human HL60 cells assessed as increase in […] sub-G0 fraction at 1 uM by propidium iodide staining-based flow cytometric analysis (reference value: 6%); format: functional
HL-60 [20] = test: Cytotoxicity against human HL60 cells after 24 hrs by MTT assay; format: functional, cell-based; conditions: for IC50: HL-60, 24 h
How it was run: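 Exponentially growing HL-60 cells (1.5×10^4 per well) in 96-well plates were exposed to a range of compound concentrations in DMSO, with vehicle-only controls. MTT (2.5 mg/mL stock) was added for 3–4 h at 37 °C, and formazan was dissolved in DMSO and read at OD 570/620 nm. […] Data are mean ± SD of n = 6 wells from two experiments.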

HL-60 [21] = test: Induction of apoptosis in human HL60 cells assessed as increase in […] sub-G0 fraction at 10 uM by propidium iodide staining-based flow cytometric analysis (reference value: 6%); format: functional
HL-60 [22] = test: Induction of apoptosis in human HL60 cells assessed as loss of mitochondrial membrane potential at 20 uM after 24 hrs by rodamine-123 staining-based flow cytometric analysis (reference value: 6%); format: functional
DU-145 = test: Growth inhibition of human DU145 cells at 5 uM after 48 hrs by sulpharhodamine B assay; format: functional; conditions: DU-145, 48 h, read-out: GI; how it was run: as §3
HL-60 [23] = test: Induction of apoptosis in human HL60 cells assessed as DNA fragmentation at 40 uM after 24 hrs by agarose gel electrophoresis; format: functional, cell-based; how it was run: as §4
HL-60 [24] = test: Induction of apoptosis in human HL60 cells assessed as DNA fragmentation at 20 uM after 24 hrs by agarose gel electrophoresis; format: functional, cell-based; how it was run: as §4

## COc1ccc(/C=C/[C@](C)(/C=C/c2ccc(O)cc2)CCC=C(C)C)cc1
PC-3 [1]
  inhibition of growth at 30 µM: 50%
THP-1 [2]
  IC50: 4.2 µM
IMR-32
  inhibition of growth at 50 µM: 69%
MCF7 [3]
  IC50: 23 µM
PC-3 [4]
  inhibition of growth at 20 µM: 58%
MCF7 [5]
  inhibition of growth at 30 µM: 52%
HL-60 [6]
  Activity: 14.4%
HL-60 [7]
  Activity: Dose-dependent effect
HEp-2 [8]
  IC50: 14 µM
HEp-2 [9]
  inhibition of growth at 5 µM: 23%
HL-60 [10]
  Activity: 8%
HeLa [11]
  inhibition of growth at 30 µM: 56%
HEp-2 [12]
  inhibition of growth at 50 µM: 62%
HL-60 [13]
  Activity: 55.4%
HL-60 [14]
  IC50: 2 µM
HL-60 [15]
  Activity: Dose-dependent effect
HL-60 [16]
  Activity: 46.4%
HeLa [17]
  inhibition of growth at 50 µM: 78%
THP-1 [18]
  inhibition of growth at 30 µM: 60%
SF-295
  IC50: 22 µM
HL-60 [19]
  Activity: 5%
HL-60 [20]
  Activity: Dose-dependent effect
  IC50: 16 µM
HL-60 [21]
  Activity: 41%
HL-60 [22]
  Activity: 51.4%
DU-145
  inhibition of growth at 5 µM: 20%

## CC1C(C(C)(C)O)CCC1(C)/C=C/c1ccc(O)cc1 (stereo not drawn)
PC-3 [1]
  inhibition of growth at 30 µM: 62%
THP-1 [2]
  IC50: 3.5 µM
IMR-32
  inhibition of growth at 50 µM: 85%
MCF7 [3]
  IC50: 22 µM
PC-3 [4]
  inhibition of growth at 20 µM: 57%
MCF7 [5]
  inhibition of growth at 30 µM: 58%
HL-60 [6]
  Activity: 12.4%
HL-60 [7]
  Activity: Dose-dependent effect
HEp-2 [8]
  IC50: 19 µM
HEp-2 [9]
  inhibition of growth at 5 µM: 17%
HL-60 [10]
  Activity: 12%
HeLa [11]
  inhibition of growth at 30 µM: 52%
HEp-2 [12]
  inhibition of growth at 50 µM: 65%
HL-60 [13]
  Activity: 54%
HL-60 [14]
  IC50: 1.8 µM
HL-60 [23]
  Activity: Active
HL-60 [16]
  Activity: 31.7%
HeLa [17]
  inhibition of growth at 50 µM: 68%
THP-1 [18]
  inhibition of growth at 30 µM: 68%
HL-60 [24]
  Activity: Active
SF-295
  IC50: 23 µM
HL-60 [19]
  Activity: 8%
HL-60 [20]
  Activity: Dose-dependent effect
  IC50: 18 µM
HL-60 [21]
  Activity: 34%
HL-60 [22]
  Activity: 49.1%
DU-145
  inhibition of growth at 5 µM: 32%
